Measurements: ChEMBL document CHEMBL3774372, “Design, physico-chemical properties and biological evaluation of some new N-[(phenoxy)alkyl]- and N-{2-[2-(phenoxy)ethoxy]ethyl}aminoalkanols as anticonvulsant agents” (Bioorg Med Chem, 2016)
Calls of active or inactive are those of the source.

Tests used:
[1] = molecular target: 5-hydroxytryptamine receptor 2C (Homo sapiens, UniProt P28335); test: Displacement of [3H][…] from human recombinant 5-HT2C receptor expressed in HEK293 cells; assay type: cell-based
Chain of 5-hydroxytryptamine receptor 2C (P28335 whole entry): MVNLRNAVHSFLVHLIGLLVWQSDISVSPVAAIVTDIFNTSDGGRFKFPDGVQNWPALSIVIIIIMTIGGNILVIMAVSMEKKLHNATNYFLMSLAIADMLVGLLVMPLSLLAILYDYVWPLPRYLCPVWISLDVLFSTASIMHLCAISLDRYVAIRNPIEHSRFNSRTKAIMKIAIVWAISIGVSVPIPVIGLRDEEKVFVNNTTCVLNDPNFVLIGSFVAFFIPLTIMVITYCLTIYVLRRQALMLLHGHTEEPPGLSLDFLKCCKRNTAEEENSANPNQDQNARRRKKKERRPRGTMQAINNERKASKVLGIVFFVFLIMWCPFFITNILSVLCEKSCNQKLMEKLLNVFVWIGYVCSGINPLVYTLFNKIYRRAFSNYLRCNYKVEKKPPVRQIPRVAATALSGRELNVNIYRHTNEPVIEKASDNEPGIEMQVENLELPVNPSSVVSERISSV

[2] = […] from rat cerebral cortex Sodium channel site 2; assay type: tissue-based
[3] = system: Mus musculus; test: Neurotoxicity in mouse at 100 mg/kg, ip after 4 hrs by rotarod test; assay type: toxicity, organism-based; conditions: in vivo
Procedure, shortened: (§1)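 Mice were dosed ip with compound suspended in 0.5% methylcellulose. Rotarod: a 1 in. knurled rod turning at 6 rpm. Neurotoxicity was scored as failure to stay on the rod for at least 1 min in each of three trials. Results are given as the number of animals affected out of the number tested.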

[4] = system: Mus musculus; test: Anticonvulsant activity in mouse assessed as protection against 6 Hz psychomotor seizure at 100 mg/kg, ip after 2 hrs; assay type: functional, organism-based
Procedure, shortened: (§2)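 Suspension in 0.5% methylcellulose given ip to mice; corneal stimulation with 0.2 ms monopolar rectangular pulses at 6 Hz for 3 s from a constant current device, mice restrained then released to observation cage. Protected if normal exploratory behaviour resumed within 10 s of stimulation. Scored as protected/tested, 4 mice per group.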

[5] = system: Mus musculus; test: Anticonvulsant activity in mouse assessed as protection against 6 Hz psychomotor seizure at 100 mg/kg, ip after 1 hr; assay type: functional, organism-based; procedure, shortened: as §2
[6] = system: Mus musculus; test: Anticonvulsant activity in mouse assessed as protection against 6 Hz psychomotor seizure at 100 mg/kg, ip after 4 hrs; assay type: functional, organism-based; procedure, shortened: as §2
[7] = system: Mus musculus; test: Neurotoxicity in mouse at 100 mg/kg, ip after 2 hrs by rotarod test; assay type: toxicity, organism-based; conditions: in vivo; procedure, shortened: as §1
[8] = system: Mus musculus; test: Anticonvulsant activity in mouse assessed as protection against 6 Hz psychomotor seizure at 100 mg/kg, ip after 0.5 hrs; assay type: functional, organism-based; procedure, shortened: as §2
[9] = system: Rattus norvegicus; test: Neurotoxicity in rat at 30 mg/kg, po after 2 hrs by rotarod test; assay type: toxicity, organism-based; conditions: in vivo
[10] = system: Vibrio harveyi; test: Antimutagenic activity against Vibrio harveyi BB7M assessed as inhibition of NQNO-induced mutagenicity after 48 hrs; assay type: functional
Procedure, shortened: (§3)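 V. harveyi cultures grown exponentially to A600 0.1 at 30 °C, exposed to test compound for 15 min, then to NQNO, and grown on to A600 0.3–0.4. 5 × 10⁶ cells plated on BOSS agar with neomycin (100, final). Neomycin-resistant colonies counted after 48 h at 30 °C. Result given as % inhibition of NQNO mutagenicity; three independent repeats.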

[11] = system: Vibrio harveyi; test: Mutagenicity in Vibrio harveyi BB7X assessed as number of colonies after 48 hrs (reference value: 15 to 16 no_unit); assay type: ADME, organism-based; conditions: in vivo
Procedure, shortened: (§4)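 Vibrio harveyi mutagenicity test: test compound was added to exponentially growing cultures (A600 = 0.1, 30 °C) and grown to OD600 0.3–0.4. Then 5 × 10^6 cells were plated on BOSS agar with neomycin (final 100 µg/mL) and incubated 48 h at 30 °C. Neomycin-resistant colonies were counted. Triplicate; controls were water, DMSO and NQNO 40 ng/mL.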

[12] = system: Mus musculus; test: Neurotoxicity in mouse at 30 mg/kg, ip after 0.5 hrs by rotarod test; assay type: toxicity, organism-based; conditions: in vivo; procedure, shortened: as §1
[13] = system: Vibrio harveyi; test: Antimutagenic activity against Vibrio harveyi BB7 assessed as inhibition of NQNO-induced mutagenicity after 48 hrs; assay type: functional; procedure, shortened: as §3
[14] = system: Mus musculus; test: Anticonvulsant activity in mouse assessed as protection against subcutaneous pentylenetetrazol-induced seizures at 30 mg/kg, ip measured after 0.5 hrs; assay type: functional, organism-based
Procedure, shortened: (§5)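 Mice dosed ip as 0.5% methylcellulose suspension; pentylenetetrazole 85 mg/kg in 0.9% NaCl injected subcutaneously into posterior midline, animals watched at least 30 min. Protection = no threshold seizure (single clonic spasm episode lasting ≥5 s); scored protected/tested.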

[15] = system: Mus musculus; test: Anticonvulsant activity in mouse assessed as protection against subcutaneous pentylenetetrazol-induced seizures at 30 mg/kg, ip measured after 4 hrs; assay type: functional, organism-based; procedure, shortened: as §5
[16] = system: Rattus norvegicus; test: Anticonvulsant activity in rat assessed as protection against maximal electric shock-induced seizures at 30 mg/kg, po measured after 4 hrs; assay type: functional, organism-based
Procedure, shortened: (§6)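 Rats dosed ip or orally as 0.5% methylcellulose suspension; maximal electroshock at listed time. Protection = abolition of hindlimb tonic extension; 4 rats per group, scored protected/tested.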

[17] = system: Rattus norvegicus; test: Neurotoxicity in rat at 30 mg/kg, po after 4 hrs by rotarod test; assay type: toxicity, organism-based; conditions: in vivo
[18] = system: Mus musculus; test: Anticonvulsant activity in mouse assessed as protection against maximal electric shock-induced seizures at 10 mg/kg, ip measured after 0.5 hrs; assay type: functional, organism-based
Procedure, shortened: (§7)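 Mice dosed ip with suspension in 0.5% methylcellulose; maximal electroshock applied at the listed time after dosing. Protection = abolition of hindlimb tonic extension component of seizure; reported as animals protected/animals tested.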

[19] = system: Mus musculus; test: Anticonvulsant activity in mouse assessed as protection against maximal electric shock-induced seizures at 30 mg/kg, ip measured after 0.5 hrs; assay type: functional, organism-based; procedure, shortened: as §7
[20] = system: Rattus norvegicus; test: Anticonvulsant activity in rat assessed as protection against maximal electric shock-induced seizures at 30 mg/kg, po measured after 2 hrs; assay type: functional, organism-based; procedure, shortened: as §6
[21] = system: Mus musculus; test: Neurotoxicity in mouse at 30 mg/kg, ip after 4 hrs by rotarod test; assay type: toxicity, organism-based; conditions: in vivo; procedure, shortened: as §1
[22] = system: Rattus norvegicus; test: Anticonvulsant activity in rat assessed as protection against maximal electric shock-induced seizures at 30 mg/kg, po measured after 1 hr; assay type: functional, organism-based; procedure, shortened: as §6
[23] = system: Mus musculus; test: Neurotoxicity in mouse at 100 mg/kg, ip after 0.5 hrs by rotarod test; assay type: toxicity, organism-based; conditions: in vivo; procedure, shortened: as §1
[24] = system: Vibrio harveyi; test: Mutagenicity in Vibrio harveyi BB7M assessed as number of colonies after 48 hrs (reference value: 13 to 14 no_unit); assay type: ADME, organism-based; conditions: in vivo; procedure, shortened: as §4
[25] = system: Vibrio harveyi; test: Mutagenicity in Vibrio harveyi BB7 assessed as number of colonies after 48 hrs (reference value: 13 to 14 no_unit); assay type: ADME, organism-based; conditions: in vivo; procedure, shortened: as §4
[26] = system: Mus musculus; test: Anticonvulsant activity in mouse assessed as protection against maximal electric shock-induced seizures at 30 mg/kg, ip measured after 4 hrs; assay type: functional, organism-based; procedure, shortened: as §7
[27] = system: Mus musculus; test: Neurotoxicity in mouse at 3 mg/kg, ip after 0.5 hrs by rotarod test; assay type: toxicity, organism-based; conditions: in vivo; procedure, shortened: as §1
[28] = system: Rattus norvegicus; test: Anticonvulsant activity in rat assessed as protection against maximal electric shock-induced seizures at 30 mg/kg, po measured after 0.5 hrs; assay type: functional, organism-based; procedure, shortened: as §6
[29] = system: Rattus norvegicus; test: Neurotoxicity in rat at 30 mg/kg, po after 1 hr by rotarod test; assay type: toxicity, organism-based; conditions: in vivo
[30] = system: Rattus norvegicus; test: Neurotoxicity in rat at 30 mg/kg, po after […] by rotarod test; assay type: toxicity, organism-based; conditions: in vivo
[31] = system: Vibrio harveyi; test: Mutagenicity in Vibrio harveyi BB7XM assessed as number of colonies after 48 hrs (reference value: 14 no_unit); assay type: ADME, organism-based; conditions: in vivo; procedure, shortened: as §4
[32] = system: Rattus norvegicus; test: Neurotoxicity in rat at 30 mg/kg, po after 0.5 hrs by rotarod test; assay type: toxicity, organism-based; conditions: in vivo
[33] = system: Mus musculus; test: Anticonvulsant activity in mouse assessed as protection against maximal electric shock-induced seizures at 3 mg/kg, ip measured after 0.5 hrs; assay type: functional, organism-based; procedure, shortened: as §7
[34] = system: Vibrio harveyi; test: Antimutagenic activity against Vibrio harveyi BB7X assessed as inhibition of NQNO-induced mutagenicity after 48 hrs; assay type: functional; procedure, shortened: as §3
[35] = system: Rattus norvegicus; test: Anticonvulsant activity in rat assessed as protection against maximal electric shock-induced seizures at 30 mg/kg, po measured after […]; assay type: functional, organism-based
[36] = system: Mus musculus; test: Neurotoxicity in mouse at 10 mg/kg, ip after 0.5 hrs by rotarod test; assay type: toxicity, organism-based; conditions: in vivo; procedure, shortened: as §1
[37] = system: Mus musculus; test: Neurotoxicity in mouse at 300 mg/kg, ip after 0.5 hrs by rotarod test; assay type: toxicity, organism-based; conditions: in vivo; procedure, shortened: as §1
[38] = system: Vibrio harveyi; test: Antimutagenic activity against Vibrio harveyi BB7XM assessed as inhibition of NQNO-induced mutagenicity after 48 hrs; assay type: functional; procedure, shortened: as §3
[39] = system: Mus musculus; test: Neurotoxicity in mouse at 100 mg/kg, ip after […] by rotarod test; assay type: toxicity, organism-based; conditions: in vivo
[40] = system: Mus musculus; test: Anticonvulsant activity in mouse assessed as protection against 6 Hz psychomotor seizure at 50 mg/kg, ip after 0.5 hrs; assay type: functional, organism-based; procedure, shortened: as §2
[41] = system: Mus musculus; test: Anticonvulsant activity in mouse assessed as protection against maximal electric shock-induced seizures at 100 mg/kg, ip measured after 0.5 hrs; assay type: functional, organism-based; procedure, shortened: as §7
[42] = system: Mus musculus; test: Anticonvulsant activity in mouse assessed as protection against 6 Hz psychomotor seizure at 50 mg/kg, ip after 4 hrs; assay type: functional, organism-based; procedure, shortened: as §2
[43] = system: Mus musculus; test: Neurotoxicity in mouse at 50 mg/kg, ip after 2 hrs by rotarod test; assay type: toxicity, organism-based; conditions: in vivo; procedure, shortened: as §1
[44] = system: Mus musculus; test: Anticonvulsant activity in mouse assessed as protection against maximal electric shock-induced seizures at 100 mg/kg, ip measured after 4 hrs; assay type: functional, organism-based; procedure, shortened: as §7
[45] = system: Mus musculus; test: Neurotoxicity in mouse at 50 mg/kg, ip after 1 hr by rotarod test; assay type: toxicity, organism-based; conditions: in vivo; procedure, shortened: as §1
[46] = system: Mus musculus; test: Neurotoxicity in mouse at 100 mg/kg, ip after 1 hr by rotarod test; assay type: toxicity, organism-based; conditions: in vivo; procedure, shortened: as §1
[47] = system: Mus musculus; test: Anticonvulsant activity in mouse assessed as protection against maximal electric shock-induced seizures at 100 mg/kg, ip measured after 1 hr; assay type: functional, organism-based; procedure, shortened: as §7
[48] = system: Mus musculus; test: Anticonvulsant activity in mouse assessed as protection against 6 Hz psychomotor seizure at 50 mg/kg, ip after 1 hr; assay type: functional, organism-based; procedure, shortened: as §2
[49] = system: Mus musculus; test: Anticonvulsant activity in mouse assessed as protection against 6 Hz psychomotor seizure at 50 mg/kg, ip after 2 hrs; assay type: functional, organism-based; procedure, shortened: as §2
[50] = system: Mus musculus; test: Anticonvulsant activity in mouse assessed as protection against maximal electric shock-induced seizures at 100 mg/kg, ip measured after […]; assay type: functional, organism-based
[51] = system: Mus musculus; test: Neurotoxicity in mouse at 50 mg/kg, ip after 0.5 hrs by rotarod test; assay type: toxicity, organism-based; conditions: in vivo; procedure, shortened: as §1
[52] = system: Mus musculus; test: Neurotoxicity in mouse at 50 mg/kg, ip after 4 hrs by rotarod test; assay type: toxicity, organism-based; conditions: in vivo; procedure, shortened: as §1

COc1cc(OC)c(C(=O)CCCCN2CCC3(CC2)NC(=O)NC3=O)cc1NS(=O)(=O)c1ccc(C(F)(F)F)cc1 [RS-102,221]
IC50 [1]: 0.0015 µM

COc1ccc(C(=O)O[C@H]2CC[C@@]3(C)[C@@H]4CC[C@H]5[C@]6(O)C[C@H](O)[C@@]7(O)[C@@H](CN8C[C@@H](C)CC[C@H]8[C@@]7(C)O)[C@]6(O)C[C@@]53O[C@]24O)cc1OC [VERATRIDINE]
IC50 [2]: 4 µM

Cc1ccc(OCCNC(C)CO)c(C)c1 (centres undefined)
Activity [3]: Non-toxic
Activity [4]: inactive
Activity [5]: inactive
Activity [6]: inactive
Activity [7]: Non-toxic
Activity [8]: inactive

CC[C@@H](CO)NCCOCCOc1c(C)cccc1C
Activity [9]: Non-toxic
inhibition (INH) [10]: 52%
Activity [11]: 27
Activity [12]: Non-toxic
inhibition (INH) [13]: 88%
Activity [14]: inactive
Activity [15]: inactive
Activity [16]: inactive
Activity [17]: Non-toxic
Activity [18]: inactive
Activity [19]: Active
Activity [20]: inactive
Activity [21]: Non-toxic
Activity [22]: inactive
Activity [23]: Toxic
Activity [24]: 26
Activity [25]: 28
Activity [26]: inactive
Activity [27]: Non-toxic
Activity [28]: inactive
Activity [29]: Non-toxic
Activity [30]: Non-toxic
Activity [31]: 22
Activity [32]: Non-toxic
Activity [33]: inactive
inhibition (INH) [34]: 22%
Activity [35]: inactive
Activity [36]: Non-toxic
Activity [37]: Toxic
inhibition (INH) [38]: 15%

Cc1cccc(OCCN[C@@H]2CCCC[C@H]2O)c1C (racemic)
Activity [39]: Toxic
Activity [40]: inactive
Activity [3]: Non-toxic
Activity [41]: Active
Activity [42]: inactive
Activity [23]: Toxic
Activity [43]: Non-toxic
Activity [44]: inactive
Activity [45]: Non-toxic
Activity [46]: Toxic
Activity [47]: Active
Activity [48]: inactive
Activity [49]: inactive
Activity [50]: Active
Activity [51]: Non-toxic
Activity [52]: Non-toxic
